The values below come from ChEMBL document CHEMBL1133100, “Design and synthesis of Cyclopenta[g]quinazoline-based antifolates as inhibitors of thymidylate synthase and potential antitumor agents(,)” (J Med Chem, 2000).

Assay [1] concerns L1210. Kind of assay: Compound was tested for the inhibition of L1210 cell growth in mouse; value given as 1.7,2.0. Type of assay: functional, cell-based.
Assay [2] deals with T1, Thymidylate synthase (Mus musculus, UniProt P07607). Kind of assay: Compound was tested for the binding affinity against thymidylate synthase from L1210 mouse leukemia cells; value given as 2.4,1.8. Type of assay: cell-based. The conditions noted are these: read-out: Ki app. The essentials: (§1)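 Enzyme source was partially purified thymidylate synthase from L1210 mouse leukemia cells that overproduce TS through TS gene amplification. Apparent Ki was determined alongside the control CB3717 in each experiment. The test Kiapp/CB3717 Kiapp ratio was multiplied by the mean CB3717 Kiapp across experiments to allow comparison between experiments.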
T1 sequence (P07607 whole entry): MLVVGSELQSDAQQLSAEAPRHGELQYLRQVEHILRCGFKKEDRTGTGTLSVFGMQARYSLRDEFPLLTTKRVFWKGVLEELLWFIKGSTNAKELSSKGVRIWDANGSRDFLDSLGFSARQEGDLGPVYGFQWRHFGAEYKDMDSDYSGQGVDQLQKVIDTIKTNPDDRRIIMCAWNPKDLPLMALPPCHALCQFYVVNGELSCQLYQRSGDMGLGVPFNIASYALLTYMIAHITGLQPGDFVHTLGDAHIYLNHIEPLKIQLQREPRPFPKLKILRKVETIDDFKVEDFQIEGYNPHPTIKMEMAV

Assay [3] has as its system L1210. As to the kind of experiment: Compound was tested for the inhibition of L1210:1565 cell growth in mouse; value given as 3.5,4.1. Type of assay: functional, cell-based.
The subject of assay [4] is L1210. As to the kind of experiment: Compound was tested for the inhibition of L1210: 1565 cell growth in mouse. Type of assay: functional, cell-based.
Assay [5] has as its system L1210. Kind of assay: Compound was tested for the inhibition of L1210 cell growth in mouse. Type of assay: functional, cell-based.
Assay [6] addresses T1, Thymidylate synthase. Kind of assay: Binding affinity against thymidylate synthase from L1210 mouse leukemia cells. As to conditions: read-out: Ki app. Type of assay: cell-based. The essentials: as §1
Assay [7] deals with L1210. Kind of assay: Compound was tested for the inhibition of L1210 cell growth in mouse; value given as 7.2, 7.2. Type of assay: functional, cell-based.
Assay [8] relates to L1210. Kind of assay: Compound was tested for the inhibition of L1210: 1565 cell growth in mouse; value given as 3.9, 3.0. Type of assay: functional, cell-based.
Assay [9] concerns the target T1, Thymidylate synthase. As to the kind of experiment: Compound was tested for the binding affinity against thymidylate synthase from L1210 mouse leukemia cells; value given as 0.9, 2.0. Type of assay: cell-based. As to conditions: read-out: Ki app. The essentials: as §1
In assay [10] the test system is L1210. As to the kind of experiment: Compound was tested for the inhibition of L1210 cell growth in mouse; Value was given as 2.3,1.8. Type of assay: functional, cell-based.
Assay [11] deals with L1210. As to the kind of experiment: Compound was tested for the inhibition of L1210: 1565 cell growth in mouse; value given as 8.2, 7.8. Type of assay: functional, cell-based.
Assay [12] has as its system L1210. As to the kind of experiment: Compound was tested for the inhibition of L1210: 1565 cell growth in mouse; value given as 3.6, 2.7. Type of assay: functional, cell-based.
Assay [13] has as its system L1210. Kind of assay: Compound was tested for the inhibition of L1210: 1565 cell growth in mouse; value given as 1.2, 1.6. Type of assay: functional, cell-based.
In assay [14] the test system is L1210. Kind of assay: Compound was tested for the inhibition of L1210: 1565 cell growth in mouse; Value given as 1.3,0.84. Type of assay: functional, cell-based.

As to `C#CCN(c1ccc(C(=O)N[C@@H](CCc2nnnn2CC(=O)O)C(=O)O)cc1)C1CCc2cc3nc(C)nc(O)c3cc21` (some centres not stated), the results for the IC50 in assay [1] and in assay [3] were 2000 nM and 4100 nM, respectively. Further, the Ki in assay [2] is 2.4 nM.
As for `C#CCN(c1ccc(C(=O)N[C@@H](CCC(=O)N[C@H](CCC(=O)O)C(=O)O)C(=O)O)cc1)C1CCc2cc3nc(C)nc(O)c3cc21` (some centres not stated), the IC50 (usually the concentration that inhibits the measured activity by half) in [4] turned out to be 2200 nM; in assay [5] it was 300 nM. Besides, the Ki in [6] amounted to 0.42 nM.
The matching figures for `C#CCN(c1ccc(C(=O)N[C@@H](CCc2nnnn2CC(=O)N[C@H](C)C(=O)O)C(=O)O)cc1)C1CCc2cc3nc(C)nc(O)c3cc21` (some centres not stated): 13000 nM, 19000 nM and 2.2 nM.
Consider `C#CCN(c1ccc(C(=O)N[C@@H](CCC(=O)N[C@@H](CCc2nnnn2CC(=O)O)C(=O)O)C(=O)O)cc1)C1CCc2cc3nc(C)nc(O)c3cc21` (some centres not stated), for which the IC50 in [7] stood at 7200 nM; in [8], 3900 nM. The Ki in assay [6] was 0.26 nM.
Turning to `C#CCN(Cc1cc2c(O)nc(C)nc2cc1C)c1ccc(C(=O)N[C@@H](CCC(=O)N[C@H](CCC(=O)O)C(=O)O)C(=O)O)cc1`, the IC50 in assay [4] was 14000 nM; in assay [5] it was 220 nM. The Ki in [6] was determined as 2 nM.
For the compound `C#CCN(c1ccc(C(=O)N[C@@H](CCc2nnnn2CCCC(=O)O)C(=O)O)cc1)C1CCc2cc3nc(C)nc(O)c3cc21` (some centres not stated), the Ki in assay [9] stood at 2 nM. For the same compound, the values for the IC50 in assay [4] and in [5] were 2300 nM and 2700 nM, respectively.
In the case of `C#CCN(c1ccc(C(=O)N[C@@H](CCC(=O)N(C)[C@H](CCC(=O)O)C(=O)O)C(=O)O)cc1)C1CCc2cc3nc(C)nc(O)c3cc21` (some centres not stated), the IC50 in assay [4] was determined as 4400 nM; in assay [10], 2300 nM. Also, the Ki in assay [6] was determined as 0.78 nM.
For the compound `C#CCN(c1ccc(C(=O)N[C@@H](CCCS(=O)(=O)c2nnc[nH]2)C(=O)O)cc1)C1CCc2cc3nc(C)[nH]c(=O)c3cc21` (some centres not stated), the IC50 worked out at 680 nM in assay [4] and 490 nM in assay [5]. Besides, the Ki in assay [6] was 0.78 nM.
For `C#CCN(c1ccc(C(=O)N[C@@H](CCC(=O)N[C@H](C)C(=O)NS(=O)(=O)c2ccccc2)C(=O)O)cc1)C1CCc2cc3nc(C)nc(O)c3cc21` (some centres not stated), the IC50 in [5] amounted to 1900 nM; in assay [11] it was 8200 nM. Moreover, the Ki in assay [6] was found to be 2.4 nM.
With `C#CCN(c1ccc(C(=O)N[C@@H](CCC(=O)N[C@H](CCC)c2nnn[nH]2)C(=O)O)cc1)C1CCc2cc3nc(C)[nH]c(=O)c3cc21` (some centres not stated), the half-maximal inhibitory concentration (IC50) amounted to 3600 nM in assay [12] and 440 nM in assay [5]. Also, in [6], the Ki was 2.6 nM.
As for `C#CCN(c1ccc(C(=O)N[C@@H](CCC(=O)N[C@H](C)C(=O)O)C(=O)O)cc1)C1CCc2cc3nc(C)nc(O)c3cc21` (some centres not stated), the IC50 in assay [4] came out at 1400 nM; in [5], 420 nM. Besides, in assay [6], the Ki came out at 1.1 nM.
As to `C#CCN(c1ccc(C(=O)N[C@@H](CCC(=O)N[C@H](C)c2nnn[nH]2)C(=O)O)cc1)C1CCc2cc3nc(C)[nH]c(=O)c3cc21` (some centres not stated), the IC50 worked out at 1600 nM in assay [13] and 640 nM in [5]. In assay [6], the Ki is 2.2 nM.
Take `C#CCN(c1ccc(C(=O)N[C@@H](CCc2nnn(CC(=O)O)n2)C(=O)O)cc1)C1CCc2cc3nc(C)nc(O)c3cc21` (some centres not stated): the results for the IC50 in [14] and in assay [5] were 1300 nM and 180 nM, respectively. For the same compound, the Ki in assay [6] came out at 1.7 nM.
Consider `C#CCN(c1ccc(C(=O)N[C@@H](CCC(=O)N[C@H](CCC(=O)O)c2nnn[nH]2)C(=O)O)cc1)C1CCc2cc3nc(C)[nH]c(=O)c3cc21` (some centres not stated), for which the results for the IC50 in assay [4] and in assay [5] were 1300 nM and 1500 nM, respectively. Besides, the Ki in assay [6] was 0.2 nM.
